# Sampled rows, rich in hits. Any-hit rate of the full collection: about 2.1%.
# PP1 counter: blocks human PP1-alpha phosphatase, a PP5 counter-screen; purified PP1alpha, OMFP fluorescence; actives 0.9% (n = 320,000); AID 2235; inhibition, % at 6.7 µM; P62136;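 active means inhibition above the mean inhibition of all tested compounds plus 3 SD, computed separately for each screening campaign, cut at about 15% in these data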
# Apaf1 inhib: inhibitors of human Apaf-1 apoptosome; reconstituted apoptosome caspase-3 activity, DEVD-Rh110 fluorescence; actives 0.71% (n = 330,000); AID 489030; inhibition, % at 20 µM; O14727; active means inhibition of at least 40% at 20 µM
#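 System: reconstituted apoptosome with Apaf-1, cytochrome c, caspase-9, procaspase-3, dATP; Signal: Rh110 fluorescence intensity; Schedule: 30 min compound preincubation, 50 min activation, room temperature; Reagent: cytochrome c trigger plus (Z-DEVD)2-Rh110 caspase-3 substrate.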
# GSTO1 counter: GSTO1 inhibition, counter-screen for RBBP9 inhibitors; P78417; recombinant GSTO1, activity-based probe fluorescence polarization; inhibition, % at 5.96 µM; actives 1.1% (n = 300,000); AID 1974;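 active means inhibition above the campaign mean inhibition plus 3 SD, cut at about 35% in these data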
# PP5 inh: inhibitors of human protein phosphatase 5 (PP5). inhibition, % at 6.7 µM. AID 1987. P53041. actives 0.18% (n = 320,000). purified PP5c, OMFP substrate fluorescence;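 active means inhibition above the campaign's mean inhibition across all tested compounds plus 3 SD, cut at about 9.5% in these data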
# TDP2 absorb: blocks human TDP2 phosphodiesterase activity; inhibition, % at 12.8 µM; recombinant TDP2, T5PNP hydrolysis, p-nitrophenol absorbance 415 nm; actives 0.34% (n = 370,000); O95551;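 active means inhibition above the mean of all tested compounds plus 3 SD, set per campaign, cut at about 25% in these data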
#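 Test system: human TDP2 enzyme; Input: 120 nM TDP2 per well; Buffer or medium: Mg2+-containing Tris-HCl buffer, pH 7.5; Reagent: 5 mM T5PNP; Dosing: 12.8 µM single point, 1% DMSO; Incubation: reaction 2 h, 37 °C; Detection: p-Nitrophenol epi absorbance; Read-out: % inhibition relative to enzyme-containing and enzyme-free wells; Replicates: single well per compound.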
# PP1 inh confirm: confirmation of human PP1 phosphatase inhibitors | shares compounds with PP1 counter | purified PP1alpha, OMFP substrate fluorescence | inhibition, % at 6.7 µM | actives 52% (n = 1,900) | AID 2358;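 active means mean PP1 inhibition above a set limit taken from the earlier primary screen, cut at about 15% in these data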
# PP5 inh counter: PP5 phosphatase inhibition, counter-screen for PP1 inhibitors; AID 2360; inhibition, % at 6.7 µM; actives 4% (n = 1,900); shares compounds with PP1 counter; purified PP5c, OMFP fluorescence;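 active means mean PP5 inhibition over triplicate wells above about 9.5% taken from the earlier PP1 screen, limit read from the data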
# Numbers stand for hits; 0 = inactive; - = no result shown.
SMILES,PP1 counter,Apaf1 inhib,GSTO1 counter,PP5 inh,TDP2 absorb,PP1 inh confirm,PP5 inh counter
COc1ccc(C2C(C(=O)N3CCCCC3C)CC(=O)N2c2ccc(OC)cc2)cc1 (centres undefined),-,-,-,-,0,-,-
Cc1cccc2c1N(CCOc1ccc(C(C)(C)C)cc1)C(=O)C2=O,23.3,0,0,0,0,0,0
CCCCC1=CC2=CC(=O)C(C)(OC(=O)CC)C(=O)C2=CN1CC(C)C (centres undefined),0,0,0,0,0,-,-
Cc1ccc(NC(=O)CCS(=O)(=O)c2ccccc2)cc1C,-,-,-,-,0,-,-
O=C(c1ccc(=O)[nH]c1)N(Cc1cccs1)C1(C(=O)NC2CCCC2)CCCCC1,19.3,0,0,0,0,0,0
Cc1ccc(C)c(NC(=O)C2CC3CCC2C3)c1 (centres undefined),0,0,0,0,0,-,-
CCN(CC)CCN1C(=O)/C(=C\c2ccc(Cl)c([N+](=O)[O-])c2)SC1=Nc1ccc(OC)cc1,19,0,0,0,0,0,0
CCCCCc1cc(=O)oc2c(C(CCN3CCCCC3)c3ccc(OC)cc3)c(OC)cc(OC)c12 (centres undefined),0,0,0,0,0,-,-
O=C(Nc1cc(-c2ccccc2)[nH]n1)c1ccccc1F,0,0,0,0,0,-,-
COC(=O)C1=C(C)N(Cc2ccc(Cl)cc2)C(=S)NC1c1cccc(Br)c1 (centres undefined),-,-,-,-,0,-,-
CCCCCCSc1cc(-c2nc3cc(C)ccn3c2NCCCC)ccc1OC,26,0,0,0,0,0,0
Cc1ccc(/C=C/c2ccc3cccc(O)c3n2)s1,20,0,0,0,0,16,0
Cc1cccc(C)c1-n1cccc1/C=C1\SC(=S)N(c2cccc(C(=O)O)c2)C1=O,22,0,0,0,0,23,0
O=C(/C=C/c1ccc(Br)cc1)c1ccc(NC(=O)c2ccco2)cc1,22,0,0,0,0,22,0
CCOc1ccc(N=Nc2c(=O)[nH]n3c(=O)cc(C)[nH]c23)cc1,19,0,0,0,0,0,0
COc1cc(/C=C2\C(=N)N3N=C(S(C)(=O)=O)SC3=NC2=O)cc(OC)c1OCCOc1ccccc1C,29.8,0,0,0,0,0,0
COc1ccc2c(c1)CC/C(=C/c1ccco1)C2=O,0,0,0,0,0,-,-
CCCCNC(=O)C[C@H]1C[C@@]2(C(=O)OCC)CCCC3=C2N(CCC3)C1=O,-,-,-,-,0,-,-
COc1cccc(/C=N/NC(=O)C[n+]2ccccc2)c1O,0,0,0,0,0,-,-
CCCn1c(=O)c(C(=O)Nc2ncccc2C)c(O)c2ccccc21,24,0,0,0,0,21,0
COc1ccc2[nH]c3c(=O)n(CCCCC(=O)N4CCCC4)c(=S)[nH]c3c2c1,36,0,0,0,0,33,0
CCCCCCN(C(=O)CCCCCN1C(=O)NC(c2ccc(-c3ccccc3)cc2)C(C(=O)OCc2ccccc2)=C1C)C(C(=O)NCCCC)c1ccc(OCC(=O)OC)cc1 (centres undefined),30.1,0,0,0,-,19.9,0
ClC(Cl)(Cl)c1nc(N/N=C/c2ccncc2)c2ccccc2n1,22.0,0,0,0,0,17.8,0
Cc1cc2c(s1)c1cnn(CC(=O)NCCc3ccccc3)c(=O)c1n2C,20,0,0,0,0,0,0
Fc1ccccc1-c1n[nH]c(=S)n1N=Cc1cccc(OCc2ccccc2)c1,-,-,-,-,0,-,-
SMILES,PP1 counter,Apaf1 inhib,GSTO1 counter,PP5 inh,TDP2 absorb,PP1 inh confirm,PP5 inh counter
C/C=C\C=C/C(=O)Nc1cccc(C2=NOC3(C2)C[C@@H](C(N)=O)N(C(=O)COc2ccc(Cl)cc2)C3)c1 (some centres undefined),19,0,0,0,0,0,0
CCC(C)Sc1cccc(-c2nc3ccc(Cl)cn3c2NCc2ccccc2)c1 (centres undefined),19,0,0,0,-,0,0
CC1(C)C=C2C(N(Cc3ccc4c(c3)OCO4)C(=N)N2C(=O)OCc2ccccc2)n2c(=O)n(-c3ccccc3)c(=O)n21 (centres undefined),-,-,-,-,0,-,-
COc1ccc(-c2ccc(C#N)c(SCC(=O)OCc3ccccc3)n2)cc1OC,0,0,0,0,0,-,-
Clc1ccc(SCc2cc(N3CCOCC3)nc(-c3ccccn3)n2)cc1,23.7,0,0,0,0,32.3,0
C=C(C)C(=O)Nc1cccc(C2=NOC3(C2)C[C@@H](C(N)=O)N(C(=O)c2ccc(OC)cc2)C3)c1 (some centres undefined),18,0,0,0,-,0,0
CCc1ccc(NC(=O)C2CCN(c3c(N4CCCC4)c(=O)c3=O)CC2)cc1,0,0,0,0,0,-,-

# Compound activity from PubChem BioAssay.
